Data as given in ChEMBL document CHEMBL1145928, “Guanidino N-substituted and N,N-disubstituted derivatives of the kappa-opioid antagonist GNTI” (J Med Chem, 2003).

What was measured:
[1] = target: T1, Kappa-type opioid receptor (Homo sapiens, UniProt P41145); assay: Binding affinity against cloned human Opioid receptor kappa 1 transfected into chinese hamster ovary cells using [3H]U-69593 as radioligand; assay type: cell-based
In short: (§1)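 Competition binding in CHO cells transfected with cloned human opioid receptors, using [3H]DAMGO (μ), [3H]Cl-DPDPE (δ) and [3H]U69,593 (κ) as displaced radioligands. Hill slopes were examined. Data are averages of two experiments, each run in triplicate.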

[2] = target: T2, Delta-type opioid receptor (Homo sapiens, UniProt P41143); assay: Antagonistic activity against cloned human Opioid receptor delta 1 using DPDPE as ligand in [35S]GTP-gamma-S, assay; assay type: functional
[3] = target: T2, Delta-type opioid receptor; assay: Binding affinity against cloned human Opioid receptor delta 1 transfected into chinese hamster ovary cells using [3H]Cl-DPDPE as radioligand; assay type: cell-based; in short: as §1
[4] = target: T1, Kappa-type opioid receptor; assay: Antagonistic activity against cloned human Opioid receptor kappa 1 using U69,593 as ligand in [35S]GTP-gamma-S, assay; assay type: functional
[5] = target: T3, Mu-type opioid receptor (Homo sapiens, UniProt P35372); assay: Binding affinity against cloned human Opioid receptor mu 1 transfected into chinese hamster ovary cells using [3H]DAMGO as radioligand; assay type: cell-based; in short: as §1
[6] = target: T3, Mu-type opioid receptor; assay: Antagonistic activity against cloned human Opioid receptor mu 1 using DAMGO as ligand in [35S]GTP-gamma-S, assay; assay type: functional
[7] = target: T4, Opioid receptors; delta & kappa (Homo sapiens) (UniProt P41145+P41143); assay: Ratio of (Ke) delta-opioid receptor to that of (Ke) kappa-opioid receptor; assay type: protein assay
In short: (§2)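 Selectivity ratios taken from [35S]GTPγS antagonist values in CHO membranes expressing cloned human receptors (μ with DAMGO, δ with Cl-DPDPE, κ with U69,593), as μ/κ and δ/κ. Values are means of five or six experiments.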

[8] = target: T5, Opioid receptors; mu & kappa (Homo sapiens) (UniProt P41145+P35372); assay: Ratio of (Ke) mu-opioid receptor to that of (Ke) kappa-opioid receptor; assay type: protein assay; in short: as §2
[9] = target: T4, Opioid receptors; delta & kappa (Homo sapiens); assay: Ratio of (Ki) delta-opioid receptor to that of (Ki) kappa-opioid receptor; assay type: protein assay
In short: (§3)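 Ki ratios μ/κ and δ/κ from competition binding in CHO cells with cloned human receptors, displacing [3H]DAMGO, [3H]Cl-DPDPE or [3H]U69,593. Data are averages of two experiments, each run in triplicate.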

[10] = target: T5, Opioid receptors; mu & kappa (Homo sapiens); assay: Ratio of (Ki) mu-opioid receptor to that of (Ki) kappa-opioid receptor; assay type: protein assay; in short: as §3

T5 sequence (P35372 whole entry, looked up): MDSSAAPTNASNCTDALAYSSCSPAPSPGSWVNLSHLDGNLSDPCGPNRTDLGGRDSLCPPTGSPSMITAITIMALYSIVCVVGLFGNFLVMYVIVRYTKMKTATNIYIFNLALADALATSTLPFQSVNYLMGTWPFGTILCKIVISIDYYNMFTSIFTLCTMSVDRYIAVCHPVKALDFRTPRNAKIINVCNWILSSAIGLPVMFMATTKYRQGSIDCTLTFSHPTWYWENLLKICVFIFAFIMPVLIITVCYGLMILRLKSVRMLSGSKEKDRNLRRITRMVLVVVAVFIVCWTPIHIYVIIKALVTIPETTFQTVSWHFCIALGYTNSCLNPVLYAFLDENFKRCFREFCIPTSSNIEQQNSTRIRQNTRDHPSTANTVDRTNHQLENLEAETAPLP
T5 sequence (P41145 whole entry, looked up): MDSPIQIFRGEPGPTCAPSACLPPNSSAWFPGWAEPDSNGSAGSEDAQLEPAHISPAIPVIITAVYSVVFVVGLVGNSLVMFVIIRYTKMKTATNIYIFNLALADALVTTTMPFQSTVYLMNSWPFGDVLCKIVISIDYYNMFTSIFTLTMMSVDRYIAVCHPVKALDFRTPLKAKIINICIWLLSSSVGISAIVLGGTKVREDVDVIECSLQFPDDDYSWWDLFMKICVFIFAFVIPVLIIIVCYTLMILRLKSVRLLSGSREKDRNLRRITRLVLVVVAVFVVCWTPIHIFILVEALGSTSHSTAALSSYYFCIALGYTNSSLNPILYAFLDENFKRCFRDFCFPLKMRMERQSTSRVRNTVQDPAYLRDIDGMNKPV
T3 sequence (P35372 whole entry): as the sequence (P35372 whole entry, looked up) above
T1 sequence (P41145 whole entry): as the sequence (P41145 whole entry, looked up) above
T2 sequence (P41143 whole entry): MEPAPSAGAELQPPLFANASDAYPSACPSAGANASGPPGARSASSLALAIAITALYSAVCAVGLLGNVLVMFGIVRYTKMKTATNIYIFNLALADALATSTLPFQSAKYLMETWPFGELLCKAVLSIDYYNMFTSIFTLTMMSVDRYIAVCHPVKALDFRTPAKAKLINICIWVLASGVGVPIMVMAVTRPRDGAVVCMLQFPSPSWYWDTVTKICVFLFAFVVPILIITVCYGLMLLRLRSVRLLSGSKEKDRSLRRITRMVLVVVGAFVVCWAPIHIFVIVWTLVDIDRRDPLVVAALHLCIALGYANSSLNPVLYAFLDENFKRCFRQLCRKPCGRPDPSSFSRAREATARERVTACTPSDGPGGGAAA
T4 sequence (P41143 whole entry, looked up): as the sequence (P41143 whole entry) above
T4 sequence (P41145 whole entry, looked up): as the sequence (P41145 whole entry, looked up) above

For `N/C(=N/Cc1ccc(Cl)cc1)Nc1ccc2[nH]c3c(c2c1)C[C@@]1(O)[C@H]2Cc4ccc(O)c5c4[C@@]1(CCN2CC1CC1)[C@H]3O5`, the Ki [1] was 0.66 nM, the Ke [2] was 7.67 nM and the Ki [3] was 85 nM. For the same compound, the Ke [4] was 0.14 nM, the Ki [5] was 29.8 nM and the Ke [6] was 5.24 nM. The Ratio [7] was 55, the Ratio [8] was 37 and the Ratio [9] was 129. It also gave a Ratio [10] of 45.

For `N/C(=N/Cc1ccccc1)Nc1ccc2[nH]c3c(c2c1)C[C@@]1(O)[C@H]2Cc4ccc(O)c5c4[C@@]1(CCN2CC1CC1)[C@H]3O5`, the Ki [1] was 0.86 nM, the Ke [2] was 4.09 nM and the Ki [3] was 26.8 nM. It also gave a Ke [4] of 0.06 nM, a Ki [5] of 10.5 nM and a Ke [6] of 1.41 nM. It also gave a Ratio [7] of 68, a Ratio [8] of 24 and a Ratio [9] of 31. The Ratio [10] was 12.

`N=C(N)NCCc1ccc2[nH]c3c(c2c1)C[C@@]1(O)[C@H]2Cc4ccc(O)c5c4[C@@]1(CCN2CC1CC1)[C@H]3O5` gave a Ki [1] of 0.49 nM, a Ke [2] of 0.88 nM and a Ki [3] of 4.93 nM. For the same compound, the Ke [4] was 0.4 nM, the Ki [5] was 5.69 nM and the Ke [6] was 1.25 nM. It also gave a Ratio [7] of 2, a Ratio [8] of 3 and a Ratio [9] of 10. It also gave a Ratio [10] of 12.

In the case of `N/C(=N\CCc1ccc2[nH]c3c(c2c1)C[C@@]1(O)[C@H]2Cc4ccc(O)c5c4[C@@]1(CCN2CC1CC1)[C@H]3O5)NCc1ccc(N)cc1`, the Ki [1] is reported as 0.95 nM, the Ke [2] is reported as 0.95 nM and the Ki [3] is reported as 5.05 nM. The Ke [4] was 0.25 nM, the Ki [5] was 7.78 nM and the Ke [6] was 1.57 nM. The Ratio [7] was 4, the Ratio [8] was 6 and the Ratio [9] was 5. The Ratio [10] was 8.

`N/C(=N\CCc1ccc2[nH]c3c(c2c1)C[C@@]1(O)[C@H]2Cc4ccc(O)c5c4[C@@]1(CCN2CC1CC1)[C@H]3O5)NCc1ccccc1` showed a Ki [1] of 1.42 nM, a Ke [2] of 1.36 nM and a Ki [3] of 7.24 nM. For the same compound, the Ke [4] was 0.13 nM, the Ki [5] was 3.54 nM and the Ke [6] was 2.94 nM. For the same compound, the Ratio [7] was 10, the Ratio [8] was 23 and the Ratio [9] was 5. It also gave a Ratio [10] of 2.

In the case of `CCCN/C(=N\CC1CC1)Nc1ccc2[nH]c3c(c2c1)C[C@@]1(O)[C@H]2Cc4ccc(O)c5c4[C@@]1(CCN2CC1CC1)[C@H]3O5`, the Ki [1] is reported as 2.38 nM, the Ke [2] is reported as 6.31 nM and the Ki [3] is reported as 15.5 nM. It also gave a Ke [4] of 0.08 nM, a Ki [5] of 22.4 nM and a Ke [6] of 3.26 nM. For the same compound, the Ratio [7] was 79, the Ratio [8] was 41 and the Ratio [9] was 6.5. For the same compound, the Ratio [10] was 9.

Compound `N/C(=N/Cc1ccc(O)cc1)Nc1ccc2[nH]c3c(c2c1)C[C@@]1(O)[C@H]2Cc4ccc(O)c5c4[C@@]1(CCN2CC1CC1)[C@H]3O5` has a Ki [1] of 3.26 nM, a Ke [2] of 18.3 nM and a Ki [3] of 41.9 nM. The Ke [4] was 0.1 nM, the Ki [5] was 14.7 nM and the Ke [6] was 12.7 nM. The Ratio [7] was 183, the Ratio [8] was 127 and the Ratio [9] was 13. It also gave a Ratio [10] of 4.5.

In the case of `CCC/N=C(\NCCC)Nc1ccc2[nH]c3c(c2c1)C[C@@]1(O)[C@H]2Cc4ccc(O)c5c4[C@@]1(CCN2CC1CC1)[C@H]3O5`, the Ki [1] is reported as 2.72 nM, the Ke [2] is reported as 2.43 nM and the Ki [3] is reported as 8.52 nM. For the same compound, the Ke [4] was 0.26 nM, the Ki [5] was 9.83 nM and the Ke [6] was 4.59 nM. For the same compound, the Ratio [7] was 9, the Ratio [8] was 18 and the Ratio [9] was 3. The Ratio [10] was 4.

`N/C(=N/Cc1cccc(O)c1)Nc1ccc2[nH]c3c(c2c1)C[C@@]1(O)[C@H]2Cc4ccc(O)c5c4[C@@]1(CCN2CC1CC1)[C@H]3O5` showed a Ki [1] of 2.74 nM, a Ke [2] of 4.35 nM and a Ki [3] of 17.6 nM. It also gave a Ke [4] of 0.13 nM, a Ki [5] of 14.2 nM and a Ke [6] of 4.28 nM. It also gave a Ratio [7] of 33, a Ratio [8] of 33 and a Ratio [9] of 6. The Ratio [10] was 5.

`N/C(=N\CCc1ccc2[nH]c3c(c2c1)C[C@@]1(O)[C@H]2Cc4ccc(O)c5c4[C@@]1(CCN2CC1CC1)[C@H]3O5)NCc1ccc(Cl)cc1` showed a Ki [1] of 2.41 nM, a Ke [2] of 1.48 nM and a Ki [3] of 19.2 nM. For the same compound, the Ke [4] was 0.23 nM, the Ki [5] was 7.74 nM and the Ke [6] was 2.61 nM. It also gave a Ratio [7] of 6, a Ratio [8] of 11 and a Ratio [9] of 8. For the same compound, the Ratio [10] was 3.

Work on `N/C(=N/Cc1ccc(N)cc1)Nc1ccc2[nH]c3c(c2c1)C[C@@]1(O)[C@H]2Cc4ccc(O)c5c4[C@@]1(CCN2CC1CC1)[C@H]3O5` yielded a Ki [1] of 0.63 nM, a Ke [2] of 10.8 nM and a Ki [3] of 23.9 nM. The Ke [4] was 0.09 nM, the Ki [5] was 7.89 nM and the Ke [6] was 1.22 nM. For the same compound, the Ratio [7] was 120, the Ratio [8] was 14 and the Ratio [9] was 68. It also gave a Ratio [10] of 13.

`CCCC/N=C(\NCCCC)Nc1ccc2[nH]c3c(c2c1)C[C@@]1(O)[C@H]2Cc4ccc(O)c5c4[C@@]1(CCN2CC1CC1)[C@H]3O5` gave a Ki [1] of 6.96 nM, a Ke [2] of 5.24 nM and a Ki [3] of 15 nM. The Ke [4] was 0.44 nM, the Ki [5] was 18.3 nM and the Ke [6] was 5.66 nM. It also gave a Ratio [7] of 12, a Ratio [8] of 13 and a Ratio [9] of 2. It also gave a Ratio [10] of 3.

With `N=C(N)NCc1ccc2[nH]c3c(c2c1)C[C@@]1(O)[C@H]2Cc4ccc(O)c5c4[C@@]1(CCN2CC1CC1)[C@H]3O5` the Ki [1] was 0.18 nM, the Ke [2] was 15.5 nM and the Ki [3] was 70 nM. It also gave a Ke [4] of 0.04 nM, a Ki [5] of 36.9 nM and a Ke [6] of 3.23 nM. The Ratio [7] was 389, the Ratio [8] was 81 and the Ratio [9] was 389. It also gave a Ratio [10] of 205.

In the case of `CCCC/N=C(\NCCCC)NCCc1ccc2[nH]c3c(c2c1)C[C@@]1(O)[C@H]2Cc4ccc(O)c5c4[C@@]1(CCN2CC1CC1)[C@H]3O5`, the Ki [1] is reported as 4.8 nM, the Ke [2] is reported as 1.05 nM and the Ki [3] is reported as 6.73 nM. It also gave a Ke [4] of 0.39 nM, a Ki [5] of 7.89 nM and a Ke [6] of 4.62 nM. For the same compound, the Ratio [7] was 3, the Ratio [8] was 12 and the Ratio [9] was 1.5. For the same compound, the Ratio [10] was 1.5.

For `N/C(=N\CCc1ccc2[nH]c3c(c2c1)C[C@@]1(O)[C@H]2Cc4ccc(O)c5c4[C@@]1(CCN2CC1CC1)[C@H]3O5)NCc1ccc([N+](=O)[O-])cc1`, the Ki [1] was 2.14 nM, the Ke [2] was 1.34 nM and the Ki [3] was 11.7 nM. It also gave a Ke [4] of 0.17 nM, a Ki [5] of 9.21 nM and a Ke [6] of 2.2 nM. For the same compound, the Ratio [7] was 8, the Ratio [8] was 13 and the Ratio [9] was 5. The Ratio [10] was 4.

Compound `Oc1ccc2c3c1O[C@H]1c4[nH]c5ccc(N/C(=N/CC6CC6)NCc6ccccc6)cc5c4C[C@@]4(O)[C@@H](C2)N(CC2CC2)CC[C@]314` has a Ki [1] of 3.91 nM, a Ke [2] of 3.28 nM and a Ki [3] of 18.1 nM. For the same compound, the Ke [4] was 0.17 nM, the Ki [5] was 17.7 nM and the Ke [6] was 2.75 nM. The Ratio [7] was 19, the Ratio [8] was 16 and the Ratio [9] was 5. It also gave a Ratio [10] of 4.5.

`N/C(=N/Cc1ccc([N+](=O)[O-])cc1)Nc1ccc2[nH]c3c(c2c1)C[C@@]1(O)[C@H]2Cc4ccc(O)c5c4[C@@]1(CCN2CC1CC1)[C@H]3O5` showed a Ki [1] of 1.61 nM, a Ke [2] of 16.7 nM and a Ki [3] of 95.8 nM. The Ke [4] was 0.18 nM, the Ki [5] was 26.3 nM and the Ke [6] was 3.71 nM. For the same compound, the Ratio [7] was 93, the Ratio [8] was 21 and the Ratio [9] was 60. For the same compound, the Ratio [10] was 16.
